The sample as a whole holds a higher share of hits than the screen did.
UPR CHOP act = activators of apoptotic CHOP UPR arm, primary screen, cell-based, CHO-CHOP luciferase reporter, luminescence, uHTS. UPR activation; percent of tunicamycin response over DMSO baseline. activation, % at 10 µM. 0.34% of 330,000 active. AID 449763, 2010;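 active = at 10 µM dose, activation of 40% or more, normalized to positive control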;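 note: 100% = tunicamycin at 10 µg/mL and 0% = DMSO alone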
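Assay system: CHO cells with stable CHOP pathway luciferase reporter; Buffer or medium: F12 plus 10% serum; Times: 16-18 h cell attachment, then 6 h compound exposure, 37 °C; Signal: luciferase luminescence; Read-out basis: percent activation relative to tunicamycin control; Control set: tunicamycin high control, DMSO low control.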
CHOP inhibitor = inhibitors of CHOP promoter induction, primary screen, cell-based, unfolded protein response, luciferase reporter; CHO-K1 CHOP-promoter luciferase, tunicamycin-induced, 15-18 h; inhibition, % at 10 µM; 3.8% of 220,000 active;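 active = compounds that reduced the stress-induced luciferase reporter signal by more than about 70% of percent inhibition, limit read from the data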;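 note: 0% = tunicamycin plus vehicle and 100% = wells without tunicamycin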
TLR9-MyD88 block = inhibitors of TLR9-MyD88 association in cells, primary screen, cell-based, CHO, BLA complementation, fluorescence; CCF4 FRET ratio; 0.21% of 340,000 active; inhibition, % at 4.98 µM; AID 504734, 2011;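 active = inhibition above the mean over all tested compounds plus 3 SD, cut at about 21% in these data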;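 note: 0% = DMSO only wells and 100% = clavulanate BLA inhibitor control wells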
XBP1 UPR activ = activators of adaptive XBP1 UPR arm, primary screen, cell-based, CHO-XBP1 luciferase reporter, luminescence, uHTS; IRE1-XBP1 UPR activation; percent of tunicamycin response, DMSO as zero; activation, % at 20 µM; 0.33% of 330,000 active;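 active = versus positive control, 20 µM dose yields 30% or more activation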;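 note: 100% = tunicamycin at 10 µg/mL and 0% = DMSO only wells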
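Material: IRE1-XBP1 luciferase reporter CHO line / Quantity: one thousand reporter cells per well / Buffer or medium: F12 with 10% serum / Compound: 20 µM single concentration, DMSO 1% / Times: 6 h treatment, 37 °C / Detection: Steady-Glo luciferase glow luminescence, 10 min after reagent addition / Benchmarks: tunicamycin high, DMSO low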
NOD2 RIPK2 PPI = NOD2-RIPK2 binding disruptors in cells, primary screen, fluorescence, CHO cells, BLA complementation; Receptor-interacting serine/threonine-protein kinase 2 (Homo sapiens), O43353; CCF4 ratio; inhibition, % at 4.98 µM; 0.38% of 360,000 active; in the data active = inhibition above about 21%;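 note: 0% = vehicle only and 100% = reference blocker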
TLR4 MyD88 comp = inhibitors of TLR4-MyD88 association in cells, primary screen, cell-based, HeLa CL3-4, BLA complementation, FRET ratio; Toll-like receptor 4 (Homo sapiens) + Myeloid differentiation primary response protein …; HeLa CL3-4 TLR4/MyD88 BLA complementation; inhibition, % at 8.4 µM; 0.18% of 200,000 active; in the data active = inhibition above about 25%;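 note: 0% = vehicle and 100% = reference inhibitor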
CHOP inh conf = retest of CHOP induction inhibitors, confirmation, cell-based. AID 504437, 2011. CHO-CHOP promoter luciferase reporter, tunicamycin-induced, luminescence. 45% of 2,100 active. inhibition, % at 10 µM. shares compounds with CHOP inhibitor;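 active = mean of three repeat readings of reporter signal inhibition above a set limit, cut at about 70% in these data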;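 note: 0% = tunicamycin plus vehicle and 100% = wells lacking tunicamycin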
* = called active by the depositor.

What do the screens show for `Cc1ccccc1/C=N/n1c(-c2cc(-c3ccccc3)n[nH]2)n[nH]c1=S`?
UPR CHOP act: 0.8; CHOP inhibitor: 103.8*; TLR9-MyD88 block: 1.3; XBP1 UPR activ: -2.3; NOD2 RIPK2 PPI: -3.7; CHOP inh conf: 57.1

What do the screens show for `CCSCCc1nnc(NC(=O)Nc2cccc(C(F)(F)F)c2)s1`?
UPR CHOP act: 7.1; CHOP inhibitor: 96.3*; TLR9-MyD88 block: -3.3; XBP1 UPR activ: 10.6; NOD2 RIPK2 PPI: -19.0; TLR4 MyD88 comp: 3.6; CHOP inh conf: 99.3*

How did Cc1nc2ccc(S(=O)(=O)CCC(=O)NCc3ccc(Cl)cc3)cc2s1 do in these assays?
NOD2 RIPK2 PPI: 1.3

What do the screens show for `C=CCOC(=O)C1=C(C)NC(SCC)=C(C#N)C1c1ccc(Cl)cc1` (configuration not stated)?
UPR CHOP act: 0.2; CHOP inhibitor: 102.0*; TLR9-MyD88 block: 3.6; XBP1 UPR activ: 5.5; NOD2 RIPK2 PPI: 1.5; TLR4 MyD88 comp: -1.9; CHOP inh conf: 59.4

Results for CCOC(=O)Cc1c(C)c2ccc(N(CC)CC)cc2oc1=O ?
UPR CHOP act: 1.7; CHOP inhibitor: -1.7; TLR9-MyD88 block: -8.2; XBP1 UPR activ: 0.3; NOD2 RIPK2 PPI: 11.3; TLR4 MyD88 comp: -1.9

Results for COc1cc(N=c2ssnc2Cl)cc(OC)c1 ?
UPR CHOP act: 3.1; CHOP inhibitor: 105.7*; TLR9-MyD88 block: 0.0; XBP1 UPR activ: 0.1; NOD2 RIPK2 PPI: -16.7; TLR4 MyD88 comp: -25.9; CHOP inh conf: 19.5

How did Cc1ccc(C(=C2C3C=CC2C2C(=O)NC(=O)C32)c2ccc(C)cc2)cc1 (configuration not stated) do in these assays?
UPR CHOP act: -0.1; CHOP inhibitor: 107.9*; TLR9-MyD88 block: 1.7; XBP1 UPR activ: -1.9; NOD2 RIPK2 PPI: -9.5; TLR4 MyD88 comp: -33.5; CHOP inh conf: 14.0

What do the screens show for `Cc1ccc(-n2nc(C)c3c2OC(N)=C(C#N)C3c2ccccc2F)cc1` (configuration not stated)?
UPR CHOP act: -3.8; CHOP inhibitor: 96.5*; TLR9-MyD88 block: -2.0; XBP1 UPR activ: -10.1; NOD2 RIPK2 PPI: -9.2; TLR4 MyD88 comp: 6.1; CHOP inh conf: 4.6

Results for COC(=O)c1cc2cc(NS(=O)(=O)c3ccc(C)cc3)ccc2s1 ?
UPR CHOP act: -0.9; CHOP inhibitor: 103.0*; TLR9-MyD88 block: 9.6; XBP1 UPR activ: 1.0; NOD2 RIPK2 PPI: 7.0; TLR4 MyD88 comp: -3.1; CHOP inh conf: 13.7

Results for CCNC(=O)C1(C)CCCN(C(=O)c2ccc(OC)c(F)c2)C1 (configuration not stated) ?
NOD2 RIPK2 PPI: -9.8

Results for Cc1ccc2nc(SC(C(=O)Nc3ccc(F)cc3)c3ccccc3)[nH]c2c1 (configuration not stated) ?
UPR CHOP act: 1.9; CHOP inhibitor: 106.4*; TLR9-MyD88 block: -9.4; XBP1 UPR activ: -2.4; NOD2 RIPK2 PPI: -0.1; TLR4 MyD88 comp: 5.2; CHOP inh conf: 55.8

What do the screens show for `Cc1cccc(/C=C2/S/C(=N/N=C3\CC4CCC3(C)C4(C)C)NC2=O)c1` (configuration not stated)?
UPR CHOP act: -1.7; CHOP inhibitor: 104.7*; TLR9-MyD88 block: 1.1; XBP1 UPR activ: 1.3; NOD2 RIPK2 PPI: 4.3; TLR4 MyD88 comp: 3.3; CHOP inh conf: 105.9*

How did Cc1ccc2nc(/C(C#N)=C\c3ccc(N4CCOCC4)o3)[nH]c2c1 do in these assays?
UPR CHOP act: 3.2; CHOP inhibitor: 8.1; TLR9-MyD88 block: 8.0; XBP1 UPR activ: 2.8; NOD2 RIPK2 PPI: 8.0; TLR4 MyD88 comp: 12.5

What do the screens show for `CC(C)(C)C(=O)C(C(c1ccccc1)N1CCOCC1)N1CCOCC1` (configuration not stated)?
TLR9-MyD88 block: -10.7; NOD2 RIPK2 PPI: -18.6

What do the screens show for `O=c1c(Cl)c(N/N=C/c2ccc(Cl)cc2)cnn1-c1ccccc1`?
UPR CHOP act: 1.7; CHOP inhibitor: 101.6*; TLR9-MyD88 block: 13.6; XBP1 UPR activ: 1.8; NOD2 RIPK2 PPI: 3.2; TLR4 MyD88 comp: -7.2; CHOP inh conf: 59.4

What do the screens show for `Cc1cc(C)cc(Cn2ncc(Cl)c(Cl)c2=O)c1`?
CHOP inhibitor: 105.9*; TLR4 MyD88 comp: 17.1; CHOP inh conf: -31.1

Results for Cc1ccc(O)c(-c2cc(-c3cccc(Br)c3)n[nH]2)c1 ?
UPR CHOP act: 3.5; CHOP inhibitor: 96.7*; TLR9-MyD88 block: 7.6; XBP1 UPR activ: 6.5; NOD2 RIPK2 PPI: 2.2; TLR4 MyD88 comp: 2.1; CHOP inh conf: 33.8

What do the screens show for `O=C(Cc1csc(Nc2nc(=S)[nH]c3ccccc23)n1)NCc1ccccc1Cl`?
UPR CHOP act: -0.2; CHOP inhibitor: -11.6; TLR9-MyD88 block: -2.6; XBP1 UPR activ: 15.4; NOD2 RIPK2 PPI: 0.4; TLR4 MyD88 comp: -11.3

What do the screens show for `Cc1ccc(C(=O)Nc2cccc([N+](=O)[O-])c2)cc1S(=O)(=O)Nc1ccc(C(=O)O)cc1`?
UPR CHOP act: 2.5; CHOP inhibitor: 12.1; TLR9-MyD88 block: -12.2; XBP1 UPR activ: -0.3; NOD2 RIPK2 PPI: -5.2; TLR4 MyD88 comp: -2.1

Results for O=C(Nc1ccc2c(c1)OCO2)Nc1ccc2c(c1)OCO2 ?
UPR CHOP act: 5.1; CHOP inhibitor: 19.3; TLR9-MyD88 block: -3.4; XBP1 UPR activ: 4.0; NOD2 RIPK2 PPI: -11.1; TLR4 MyD88 comp: -2.4

Results for COC(=O)C[C@@H]1OC[C@H](C(C)C)N1S(=O)(=O)c1ccc(C)cc1 ?
NOD2 RIPK2 PPI: -14.9

What do the screens show for `CSc1ccccc1C(=O)OCC(=O)Nc1c(C)n(C)n(-c2ccccc2)c1=O`?
TLR9-MyD88 block: -2.8; NOD2 RIPK2 PPI: -7.7

What do the screens show for `CCOC(=O)c1oc2ccc(/C=N/O)c(Cl)c2c1C`?
UPR CHOP act: 6.9; CHOP inhibitor: 104.0*; TLR9-MyD88 block: 1.2; XBP1 UPR activ: 6.0; NOD2 RIPK2 PPI: 0.8; TLR4 MyD88 comp: 0.7; CHOP inh conf: 16.9

How did CCOC(=O)/C(=C/c1ccc(OC(=O)c2ccccc2)cc1)C(C)=O do in these assays?
UPR CHOP act: 4.4; CHOP inhibitor: 101.0*; TLR9-MyD88 block: 3.1; XBP1 UPR activ: 18.3; NOD2 RIPK2 PPI: -13.1; TLR4 MyD88 comp: -8.9; CHOP inh conf: -30.5
